Measurements published in PMC5689068 (ACS chemical neuroscience, 2016).
Read-outs that look alike come from different tables or passages of the source. Where a SMILES comes first, the peptide text is derived from it. [ ]: non-standard residue; d: D form. Oic = O=C(O)[C@@H]1C[C@@H]2CCCC[C@@H]2N1; dTic = O=C(O)[C@H]1Cc2ccccc2CN1; 2Thi = N[C@@H](Cc1cccs1)C(=O)O; Nle = CCCC[C@H](N)C(=O)O; Orn = NCCC[C@H](N)C(=O)O

What was measured:
[1] = target: BK receptors; assay: Radioligand competition binding assay with [3H]BK in rat brain membranes; conditions: for log[IC50], BK receptors, [3H]BK / IC50: pH 6.8, rat brain membranes, 1 nM [3H]BK; for IC50: read-out: IC50, BK receptors, [3H]BK; for affinity at the BK receptors (in words): D-amino acid substitutions
[2] = In vitro stability in rat plasma; assay type: in vitro ADME; conditions: for half-life / remaining at 24 h, 10 mg/mL / remaining at 120 h, 10 mg/mL: rat; for half-life: plasma, t1/2 in rat plasma, 37 °C
[3] = In vitro stability in human plasma; assay type: in vitro ADME; conditions: human plasma; for Intact (%): after a 24 h incubation; for remaining at 24 h, 10 mg/mL: human
Procedure, shortened: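 Test compound stock (50 mg/mL in water) was diluted 5-fold into lithium-heparin human plasma and incubated at 37 °C. Samples were taken at 1, 2, 4, 6, 12 and 24 h, quenched with EtOH and centrifuged. Supernatant was run on C-18 RP-HPLC (10–90% acetonitrile, 40 min). t1/2 = 0.693/b, where b is the slope of ln(fraction parent remaining) versus time. Three independent experiments.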

[4] = target: BK receptors; conditions: competition assay using 1 nM [3H]DALKD, cited from earlier work
[5] = test system: SNL rats; assay: Hypersensitivity tests in L5/L6 spinal nerve ligation; assay type: in vivo, rat; conditions: i.th.
Procedure, shortened: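 L5/L6 spinal nerve-ligated male Sprague-Dawley rats (250–300 g, nonfasted) with lumbar-level i.th. catheters received test compound or vehicle at 3 nmol/5 µL i.th. Tactile paw withdrawal thresholds were measured against baseline and post-SNL values with von Frey filaments (up-down method, Dixon analysis) every 20 min up to 120 min after injection. One-way ANOVA, significance at p ≤ 0.05.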

[6] = test system: naïve rats; assay: von Frey filament and Infra-Red tests in naïve rats; assay type: in vivo, rat
Procedure, shortened: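 Nonfasted male Sprague-Dawley rats (250–300 g) carried i.th. catheters placed through the atlanto-occipital membrane to lumbar level under ketamine/xylazine (80/12 mg/kg i.p.). Naïve rats received Dyn A-(2–13) with or without test compound (3 nmol/5 µL i.th.). Tests were run every 20 min up to 120 min. Infrared paw withdrawal latency was calibrated to ~20 s on the uninjured paw; von Frey thresholds used the up-down/Dixon method. One-way ANOVA, p ≤ 0.05.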

[7] = calculated from a 5 day stability test
[8] = i.th. co-administration 3 nmol/5 μL with Dyn A-(2–13) 3 nmol

Compound	log[IC50], BK receptors, [3H]BK [1]	IC50 [1]	half-life ([2]; 24 h study)	remaining at 24 h, 10 mg/mL ([2]; rat plasma)	further results
CC[C@H](C)[C@H](NC(=O)[C@H](CCCNC(=N)N)NC(=O)[C@H](CC(C)C)NC(=O)[C@@H](N)Cc1ccccc1)C(=O)N[C@H](CCCNC(=N)N)C(=O)N1CCC[C@H]1C(=O)N[C@@H](CCCCN)C(=O)O [compound 13, H-Phe-Leu-Arg-Ile-D-Arg-Pro-Lys-OH]	−5.23 ± 0.12	5900 nM			
CC[C@H](C)[C@H](NC(=O)[C@@H](CCCNC(=N)N)NC(=O)[C@H](CC(C)C)NC(=O)[C@@H](N)Cc1ccccc1)C(=O)N[C@@H](CCCNC(=N)N)C(=O)N1CCC[C@H]1C(=O)N[C@@H](CCCCN)C(=O)O [compound 15, H-Phe-Leu-D-Arg-Ile-Arg-Pro-Lys-OH]	−6.51 ± 0.19	310 nM	31 h	62 ± 25%	
CC[C@H](C)[C@H](NC(=O)[C@H](CCCNC(=N)N)NC(=O)[C@H](CC(C)C)NC(=O)[C@@H](N)Cc1ccccc1)C(=O)N[C@@H](CCCNC(=N)N)C(=O)N1CCC[C@H]1C(=O)N[C@H](CCCCN)C(=O)O [compound 11, H-Phe-Leu-Arg-Ile-Arg-Pro-D-Lys-OH]	−6.03 ± 0.14	830 nM		0%	
CC[C@H](C)[C@H](NC(=O)[C@@H](CCCNC(=N)N)NC(=O)[C@H](CC(C)C)NC(=O)[C@H](N)Cc1ccccc1)C(=O)N[C@@H](CCCNC(=N)N)C(=O)N1CCC[C@H]1C(=O)N[C@@H](CCCCN)C(=O)O [compound 18, H-D-Phe-Leu-D-Arg-Ile-Arg-Pro-Lys-OH]		> 10000 nM			affinity at the BK receptors (in words) [1]: completely abolished affinity
CC[C@@H](C)[C@@H](NC(=O)[C@H](CCCNC(=N)N)NC(=O)[C@H](CC(C)C)NC(=O)[C@@H](N)Cc1ccccc1)C(=O)N[C@@H](CCCNC(=N)N)C(=O)N1CCC[C@H]1C(=O)N[C@@H](CCCCN)C(=O)O [compound 14, H-Phe-Leu-Arg-D-Ile-Arg-Pro-Lys-OH]		> 10000 nM	3.3 h	0%	
CCCC[C@H](NC(=O)[C@H](Cc1ccccc1)NC(C)=O)C(=O)N[C@@H](CCCNC(=N)N)C(=O)N[C@@H](CCCC)C(=O)N[C@@H](CCCNC(=N)N)C(=O)N1CCC[C@H]1C(=O)N[C@@H](CCCNC(=N)N)C(=O)O [compound 5, Ac-Phe-Nle-Arg-Nle-Arg-Pro-Arg-OH] (Ac-F[Nle]R[Nle]RPR-OH)			3.4 h	0%	
CC[C@H](C)[C@H](NC(=O)[C@H](CCCNC(=N)N)NC(=O)[C@H](CC(C)C)NC(=O)[C@H](Cc1ccccc1)NC)C(=O)N[C@@H](CCCNC(=N)N)C(=O)N1CCC[C@H]1C(=O)N[C@@H](CCCCN)C(=O)O [compound 20, H-NMePhe-Leu-Arg-Ile-Arg-Pro-Lys-OH]	−6.06 ± 0.14	870 nM	15 h	31 ± 11%	
CC[C@H](C)[C@H](NC(=O)[C@H](CCCNC(=N)N)NC(=O)[C@H](CC(C)C)NC(=O)[C@H](N)Cc1ccccc1)C(=O)N[C@@H](CCCNC(=N)N)C(=O)N1CCC[C@H]1C(=O)N[C@@H](CCCCN)C(=O)O [compound 17, H-D-Phe-Leu-Arg-Ile-Arg-Pro-Lys-OH]	−6.60 ± 0.14	250 nM	19 h	44 ± 12%	
CC[C@H](C)[C@H](NC(=O)[C@H](CCCNC(=N)N)NC(=O)[C@@H](CC(C)C)NC(=O)[C@H](N)Cc1ccccc1)C(=O)N[C@@H](CCCNC(=N)N)C(=O)N1CCC[C@H]1C(=O)N[C@@H](CCCCN)C(=O)O [compound 19, H-D-Phe-D-Leu-Arg-Ile-Arg-Pro-Lys-OH]		> 10000 nM			affinity at the BK receptors (in words) [1]: completely abolished affinity
H-FLRIR[2Thi]K-OH [compound 9]	−5.99 ± 0.20	1000 nM			
CC[C@H](C)[C@H](NC(=O)[C@H](CCCNC(=N)N)NC(=O)[C@H](CC(C)C)NC(=O)[C@@H](N)Cc1ccccc1)C(=O)N[C@@H](CCCNC(=N)N)C(=O)N1CCC[C@@H]1C(=O)N[C@@H](CCCCN)C(=O)O [compound 12, H-Phe-Leu-Arg-Ile-Arg-D-Pro-Lys-OH]		> 10000 nM			
CCCC[C@H](NC(=O)[C@@H](N)Cc1ccccc1)C(=O)N[C@@H](CCCNC(=N)N)C(=O)N[C@H](C(=O)N[C@@H](CCCNC(=N)N)C(=O)N1CCC[C@H]1C(=O)N[C@@H](CCCCN)C(=O)O)[C@@H](C)CC [compound 2, H-Phe-Nle-Arg-Ile-Arg-Pro-Lys-OH]	−6.79 ± 0.10	160 nM			
CC[C@H](C)[C@H](NC(=O)[C@H](CCCNC(=N)N)NC(=O)[C@H](CC(C)C)N(C)C(=O)[C@@H](N)Cc1ccccc1)C(=O)N[C@@H](CCCNC(=N)N)C(=O)N1CCC[C@H]1C(=O)N[C@@H](CCCCN)C(=O)O [compound 21, H-Phe-NMeLeu-Arg-Ile-Arg-Pro-Lys-OH]			> 4000 h	100 ± 16%	half-life [2, 7]: 65 h; remaining at 120 h, 10 mg/mL ([2]; rat plasma): 31%; Intact (%) [3]: more than 95%; remaining at 24 h, 10 mg/mL [3]: 96 ± 5%
CC[C@H](C)[C@H](NC(=O)[C@H](CCCNC(=N)N)NC(=O)[C@H](CC(C)C)NC(=O)[C@@H](N)Cc1ccccc1)C(=O)N[C@@H](CCCNC(=N)N)C(=O)N1[C@H](C(=O)N[C@@H](CCCCN)C(=O)O)C[C@@H]2CCCC[C@@H]21 [compound 10, H-Phe-Leu-Arg-Ile-Arg-Oic-Lys-OH] (H-FLRIR[Oic]K-OH)	−5.82 ± 0.10	1500 nM			
CCCC[C@H](NC(=O)[C@H](CCCNC(=N)N)NC(=O)[C@H](CC(C)C)NC(=O)[C@@H](N)Cc1ccccc1)C(=O)N[C@@H](CCCNC(=N)N)C(=O)N1CCC[C@H]1C(=O)N[C@@H](CCCCN)C(=O)O [compound 3, H-Phe-Leu-Arg-Nle-Arg-Pro-Lys-OH] (H-FLR[Nle]RPK-OH)	−7.05 ± 0.09				
CC[C@H](C)[C@H](NC(=O)[C@H](CCCN)NC(=O)[C@H](CC(C)C)NC(=O)[C@@H](N)Cc1ccccc1)C(=O)N[C@@H](CCCN)C(=O)N1CCC[C@H]1C(=O)N[C@@H](CCCN)C(=O)O [compound 6, H-Phe-Leu-Orn-Ile-Orn-Pro-Orn-OH] (H-FL[Orn]I[Orn]P[Orn]-OH)	−6.29 ± 0.12	510 nM			
CCCC[C@H](NC(=O)[C@H](CCCNC(=N)N)NC(=O)[C@H](CCCC)NC(=O)[C@@H](N)Cc1ccccc1)C(=O)N[C@@H](CCCNC(=N)N)C(=O)N1CCC[C@H]1C(=O)N[C@@H](CCCNC(=N)N)C(=O)O [compound 4, H-Phe-Nle-Arg-Nle-Arg-Pro-Arg-OH] (H-F[Nle]R[Nle]RPR-OH)			1.2 h	0%	log[IC50], BK receptors [4]: −7.06 ± 0.10; IC50 ([4]; read-out: IC50, BK receptors): 86 nM
CC[C@H](C)[C@H](NC(=O)[C@H](CCCNC(=N)N)NC(=O)[C@@H](CC(C)C)NC(=O)[C@@H](N)Cc1ccccc1)C(=O)N[C@@H](CCCNC(=N)N)C(=O)N1CCC[C@H]1C(=O)N[C@@H](CCCCN)C(=O)O [compound 16, H-Phe-D-Leu-Arg-Ile-Arg-Pro-Lys-OH]	−6.90 ± 0.23	130 nM		99 ± 9%	nerve injury-related tactile hypersensitivity [5]: modulated; increase in stability in plasma compared to that of 1 [2]: 229 fold; Intact (%) ([2]; rat plasma, after a 24 h incubation): more than 95%; half-life [2, 7]: 160 h; remaining at 120 h, 10 mg/mL ([2]; rat plasma): 66%; Dyn A-(2–13)-induced tactile hypersensitivity (von Frey filament test) [6, 8]: blocked; Dyn A-(2–13)-induced thermal hypersensitivity (Infra-Red test) [6, 8]: blocked; time of maximal paw withdrawal threshold and latency after injection ([6]; i.th., 3 nmol/5 μL): 40 min; Intact (%) [3]: more than 95%; remaining at 24 h, 10 mg/mL [3]: 99 ± 10%
Dyn A-(2–13) [reference compound]					paw withdrawal latency (Infra-Red test) ([6]; i.th. injection 3 nmol, alone): reduced; paw withdrawal threshold (von Frey filament test) ([6]; i.th. injection 3 nmol, alone): reduced
CC[C@H](C)[C@H](NC(=O)[C@H](CCCNC(=N)N)NC(=O)[C@H](CC(C)C)NC(=O)[C@@H](N)Cc1ccccc1)C(=O)N[C@@H](CCCNC(=N)N)C(=O)N1Cc2ccccc2C[C@@H]1C(=O)N[C@@H](CCCCN)C(=O)O [compound 8, H-Phe-Leu-Arg-Ile-Arg-D-Tic-Lys-OH] (H-FLRIR[dTic]K-OH)		> 10000 nM			
